These results are taken from ChEMBL document CHEMBL3407407, “New mimetic peptides inhibitors of Αβ aggregation. Molecular guidance for rational drug design” (Eur J Med Chem, 2015).

Experiment [1] addresses Amyloid-beta precursor protein (Homo sapiens) (UniProt P05067). The experiment can be described thus: Inhibition of amyloid beta(42) aggregation (unknown origin) at 0.78 to 3200 uM after 1.5 hrs using anti-amyloid beta antibody DE2B4 by dot blot analysis. In a few lines: (§1)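 Aβ42 at 25 mM (so in the source) was incubated quiescent at 37 °C for 1.5 h across a compound concentration range (5% DMSO) and spotted on nitrocellulose. For A11, blots were blocked in PBS/0.2% Tween-20, then taken through A11 (1:4000, Hepes pH 7.0, overnight 4 °C) and anti-rabbit-HRP. For DE2B4 (total Aβ), blots were blocked in PBS-Tween/5% milk, then DE2B4 1:20,000 overnight 4 °C and anti-mouse-HRP. Read-out was chemiluminescence.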

Experiment [2] has the same target. The experiment in a line: Inhibition of amyloid beta(42) aggregation (unknown origin) at 0.75 to 100 uM after 7 days by thioflavin T fluorescence method. The gist of the method: (§2)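 Aβ42 at 25 mM (so in the source) in PBS, concentration set by A280 (ε 1490 M-1 cm-1), incubated quiescent at 37 °C for 7 days with compound (range 0–3200 mM as printed, from DMSO; final DMSO 5%). Samples then mixed with […] for 10 min at room temperature. Excitation 450 nm, emission 470–560 nm. Independent triplicates averaged, buffer+ThT+compound background subtracted.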

The target is the same in experiment [3]. The experiment can be described thus: Inhibition of amyloid beta(42) aggregation (unknown origin) assessed as A11-positive oligomer formation at 100 uM after 0.5 to 70 hrs by kinetic study. In a few lines:
(§3)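 A11 dot-blot time course. Aβ42 at 25 mM (so in the source) was incubated at 37 °C with compound at 100 mM (so in the source), 5% DMSO vehicle (5% water for the reference). Aliquots were taken at 0.5, 1.5, 5, 20, 30, 55 and 70 h, spotted on nitrocellulose, then probed with A11 and anti-rabbit-HRP. Read-out was chemiluminescence.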

The target is the same in experiment [4]. The experiment in a line: Inhibition of amyloid beta(42) aggregation (unknown origin) at 100 uM after 7 days by transmission electron microscopy. The gist of the method:
(§4)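 Aβ42 at 25 mM (so in the source) was incubated with compound at 37 °C for 7 days. Aliquots were adsorbed for 1 min onto carbon-coated Formvar copper grids, then blotted, washed and negatively stained for transmission electron microscopy.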

Experiment [5] shares this target. The experiment can be described thus: Inhibition of amyloid beta(42) aggregation (unknown origin) at 0.78 to 3200 uM after 1.5 hrs using anti-oligomer A11 antibody by dot blot analysis. The gist of the method: as §1
Experiment [6] has the same target. The experiment can be described thus: Inhibition of amyloid beta(42) aggregation (unknown origin) at 100 to 3200 uM after 1.5 hrs using anti-amyloid beta antibody DE2B4 by dot blot analysis. The gist of the method:
as §1

For experiment [7] the target is unchanged. The experiment can be described thus: Inhibition of amyloid beta(42) aggregation (unknown origin) at 100 uM up to 1.5 hrs by thioflavin T fluorescence-based kinetic study. The gist of the method:
(§5)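 In situ ThT kinetics. Aβ42 at 25 mM (so in the source) in PBS was incubated at 37 °C in sealed wells with 15 mM ThT and compound at 100 mM (so in the source), diluted 20-fold from DMSO to 5% DMSO. Fluorescence was read at intervals with excitation 450 nm and emission 470–600 nm. Background was corrected for ThT plus vehicle, with or without compound.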

For experiment [8] the target is unchanged. The experiment in a line: Inhibition of amyloid beta(42) aggregation (unknown origin) at 100 to 200 uM after 7 days by transmission electron microscopy. The gist of the method: as §4
For experiment [9] the target is unchanged. The experiment can be described thus: Inhibition of amyloid beta(42) aggregation (unknown origin) at 100 to 3200 uM after 1.5 hrs using anti-oligomer A11 antibody by dot blot analysis. In a few lines:
as §1

Experiment [10] has the same target. The experiment in a line: Inhibition of amyloid beta(42) aggregation (unknown origin) after 7 days by thioflavin T fluorescence method. The gist of the method: as §2
For experiment [11] the target is unchanged. The experiment can be described thus: Inhibition of amyloid beta(42) aggregation (unknown origin) at 100 uM after 5 hrs by thioflavin T fluorescence-based kinetic study. The gist of the method: as §5
Experiment [12] has the same target. The experiment in a line: Inhibition of amyloid beta(42) aggregation (unknown origin) assessed as A11-positive oligomer formation at 100 uM up to 1.5 hrs by kinetic study. The gist of the method: as §3
Experiment [13] shares this target. The experiment can be described thus: Inhibition of amyloid beta(42) aggregation (unknown origin) at 100 uM after 7 days by thioflavin T fluorescence method. The gist of the method: as §2
The target is the same in experiment [14]. The experiment can be described thus: Inhibition of amyloid beta(42) aggregation (unknown origin) at 3200 uM after 7 days by thioflavin T fluorescence method. In a few lines: as §2
Experiment [15] has the same target. The experiment can be described thus: Inhibition of amyloid beta(42) aggregation (unknown origin) at 100 to 3200 uM after 7 days by transmission electron microscopy. In a few lines:
as §4

The structures appear in SMILES notation. Calls of active or inactive are those of the source. The rule behind the calls is not given here.

Amyloid-beta precursor protein (Homo sapiens), sequence (P05067 whole entry): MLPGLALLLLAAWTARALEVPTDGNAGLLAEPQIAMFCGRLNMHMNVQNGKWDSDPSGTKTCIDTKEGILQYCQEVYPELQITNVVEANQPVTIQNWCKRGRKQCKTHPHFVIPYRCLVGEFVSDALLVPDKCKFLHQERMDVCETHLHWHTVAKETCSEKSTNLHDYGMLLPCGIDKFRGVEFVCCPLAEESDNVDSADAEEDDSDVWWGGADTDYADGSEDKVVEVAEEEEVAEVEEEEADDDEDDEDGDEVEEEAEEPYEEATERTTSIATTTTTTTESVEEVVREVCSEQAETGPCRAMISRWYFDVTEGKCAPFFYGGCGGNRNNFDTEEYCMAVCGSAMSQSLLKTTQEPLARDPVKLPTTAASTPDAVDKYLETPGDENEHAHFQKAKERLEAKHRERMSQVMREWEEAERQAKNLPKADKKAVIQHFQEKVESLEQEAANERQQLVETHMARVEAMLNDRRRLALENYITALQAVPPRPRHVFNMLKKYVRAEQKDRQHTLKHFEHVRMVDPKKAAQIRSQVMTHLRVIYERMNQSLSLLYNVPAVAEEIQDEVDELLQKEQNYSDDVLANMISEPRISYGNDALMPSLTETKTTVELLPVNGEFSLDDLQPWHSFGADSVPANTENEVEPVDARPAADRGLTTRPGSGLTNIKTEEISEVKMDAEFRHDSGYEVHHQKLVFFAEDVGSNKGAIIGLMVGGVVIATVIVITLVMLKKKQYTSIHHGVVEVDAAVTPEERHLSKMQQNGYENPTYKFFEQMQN

As for `O=C(NCCCC[C@H](NC(=O)OCc1ccccc1)C(=O)O)OCc1ccccc1`, the inhibition result in experiment [1], in experiment [2], in [3], in experiment [4] and in experiment [5] was “inactive” throughout.

In the case of `CC(C)(C)OC(=O)N[C@@H](CCCCNC(=O)OCc1ccccc1)C(=O)ON1C(=O)CCC1=O`, the inhibition result in experiment [6], in experiment [7], in [8], in experiment [9], in experiment [3] and in [12] was “Active” each time. In addition, the inhibition result in experiment [13] was “Active”. Further, the inhibition entry in experiment [10] is “Dose-dependent effect”. In addition, in [11], the inhibition result is “inactive”.

Take `CNc1ccc(C(=O)N[C@@H](CCCCNC(=O)OCc2ccccc2)C(=O)O)cc1`: in experiment [10], the inhibition result is “Dose-dependent effect”. Further, the inhibition entry in [3] was “inactive”. Moreover, the inhibition entry in experiment [14] and in experiment [15] was “Active” in each case.

For the molecule `O=C(NCCCC[C@H](NC(=O)OCc1ccccc1)C(=O)ON1C(=O)CCC1=O)OCc1ccccc1`, the inhibition entry in experiment [6], in experiment [7], in experiment [9], in experiment [3], in experiment [12] and in experiment [13] was “Active” in each case. Besides, the inhibition result in experiment [10] was “Dose-dependent effect”. Moreover, in experiment [11], the inhibition entry is “inactive”.

With `O[C@H]1[C@H](O)[C@@H](O)[C@H](O)[C@@H](O)[C@@H]1O`, the inhibition entry in [3] is “inactive”.

`O=C(NCCCC[C@H](NC(=O)OCC1c2ccccc2-c2ccccc21)C(=O)O)OCc1ccccc1`: the inhibition entry in experiment [1], in [3], in experiment [4] and in experiment [5] was “inactive” throughout.
